# Shown are actives, neighbours in structure and some others; about 3.6% of the full set was active somewhere.
# MITF act – increases MITF-driven TRPM1 promoter luciferase signal; SK-MEL-5 TRPM1-promoter luciferase, 24 h; % of positive control, neutral wells = 0; activation, % at 12.5 µM; 300,000 tested, 0.75% active;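 active means mean activation of at least 80% with every replicate also reaching 80%; inconclusive means mean reaches 80% but some replicate falls short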;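 further: 0% = neutral control wells and 100% = parthenolide positive control wells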
# SR-BI DiI-HDL act – SR-BI HDL lipid transfer activation; CHO ldlA[mSR-BI] cells, DiI-HDL uptake fluorescence, 3 h; 100 = double the neutral-control signal; activation, % at 12.5 µM; 320,000 tested, 0.096% active; AID 504775;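 active means mean replicate activation of at least 60% and every replicate at or above 60%; inconclusive means mean or all-replicate condition met, but not both; inactive means mean below 60% and not all replicates reaching 60%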;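 further: 0% = median plate neutral-control signal and 100% = twice that signal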
#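 system = CHO ldlA[mSR-BI] cells, LDL receptor-null, SR-BI overexpressing | medium = Ham's F12 with 0.5% BSA, HEPES 25 mM, pH 7.4 | probe or stimulus = DiI-HDL 10 µg/mL | compound dosing = single-point compound dose | incubation = compound exposure 3 h, 37 °C | technique = DiI fluorescence, bottom read | read-out = cell-associated DiI fluorescence as measure of HDL uptake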
# Wnt bcat act – Wnt/beta-catenin pathway activation | activation, % at 9.35 µM | Wnt/beta-catenin reporter cell assay, activator, plate reader | 300,000 tested, 1.2% active; in the data active means activation above about 30%, passing the limit was not always enough; inconclusive means no clear call, values can overlap the other calls;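 further: 0% = neutral control wells and 100% = positive control wells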
# SR-BI HDL uptake – blocks mouse SR-BI lipid uptake from DiI-HDL. 320,000 tested, 0.96% active. ldlA[mSR-BI] CHO cells, DiI-HDL uptake fluorescence, 3 h. AID 488896. inhibition, % at 12.5 µM. Q61009;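 active means mean replicate inhibition of at least 70% and a set share of replicates each scoring 70 or more; inconclusive means meets just one of the two criteria; inactive means fails both criteria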;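 further: 0% = median of neutral control wells and 100% = median of positive control wells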
# Target sequence (Q61009 whole entry, looked up): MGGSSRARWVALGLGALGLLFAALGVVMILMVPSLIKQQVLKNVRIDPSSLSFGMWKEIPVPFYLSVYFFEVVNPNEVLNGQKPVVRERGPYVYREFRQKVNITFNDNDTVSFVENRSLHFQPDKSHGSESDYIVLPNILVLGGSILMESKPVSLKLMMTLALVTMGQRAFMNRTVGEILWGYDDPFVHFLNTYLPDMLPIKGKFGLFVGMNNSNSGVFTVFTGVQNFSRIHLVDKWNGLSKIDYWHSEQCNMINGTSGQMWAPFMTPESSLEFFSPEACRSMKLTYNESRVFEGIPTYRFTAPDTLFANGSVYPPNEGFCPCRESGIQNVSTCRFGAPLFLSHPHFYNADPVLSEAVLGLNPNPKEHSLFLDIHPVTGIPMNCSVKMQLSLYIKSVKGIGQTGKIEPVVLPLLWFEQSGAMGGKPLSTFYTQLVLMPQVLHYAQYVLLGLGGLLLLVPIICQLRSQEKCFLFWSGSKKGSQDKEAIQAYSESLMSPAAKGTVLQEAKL
# HSF-1 act – increases HSF-1 driven luciferase reporter signal; AID 504408; activation, % at 9 µM; 300,000 tested, 1.7% active; NIH3T3-HGL HSF-1 luciferase reporter, MG132, 8 h; 100% = twice DMSO control signal;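 active means mean replicate activation of at least 50% with a set share of replicates each reaching 50%; inconclusive means only one of those two conditions met; inactive means mean below 50% and too few replicates reaching it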;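 further: 0% = median of the neutral control wells and 100% = twice that signal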
# * marks the source's active call; other numbers are inactive results; ? = inconclusive; · = not tested or not shown.
SMILES,MITF act,SR-BI DiI-HDL act,Wnt bcat act,SR-BI HDL uptake,HSF-1 act
O=C1c2ccccc2C(c2nc3ccccc3[nH]2)N1Cc1ccco1 (stereo not given),·,·,-1,·,·
CC(=O)N(C)c1ccc(NC(=O)c2ccco2)cc1,35,13,35*,-13,5
O=C(Nc1ccc(F)cc1)C(c1ccccc1)N1CCN(c2cccc(C(F)(F)F)n2)CC1 (stereo not given),·,·,-3,·,·
COc1ccc(Nc2n[nH]c(C)c2[N+](=O)[O-])cc1,79,7,35*,-7,28
CC(C)(C)c1ccc2cccc(F)c2n1,·,·,-4,·,·
Cc1nc(-c2ccc(NC(=O)c3ccccc3Br)cc2)cs1,?,-16,65*,16,33
O=C(CS(=O)(=O)c1ccccc1)Nc1ccccc1Br,·,13,12,-13,·
CCN1CCN(c2cc(C)c3cc(NC(=O)c4cc(OC)cc(OC)c4)ccc3n2)CC1,7,·,32*,·,34
O=C(O)CCC(=O)OCc1c(-c2ccccc2)ncc2ccccc12,4,14,0,-14,·
C/C(=C\C(=O)Nc1cscc1C)C(=O)O,·,-13,4,13,74*
COc1ccc(C(=O)Nc2ccc(N3CCN(C(=O)c4cccs4)CC3)cc2)cc1Br,-7,-72,-4,72*,12
O=S(=O)(c1ccc(Cl)cc1)N1CCC(c2nc3ccccc3[nH]2)CC1,-17,7,-2,-7,73*
COc1ccc(C(=O)Nc2cc(=O)n(C)c(=O)n2C)cc1,6,-2,-1,2,2
O=Cc1ccc(-c2nc3ccccc3s2)o1,21,8,12,-8,63*
Cc1ccccc1NC(=O)c1ccc(OCC(=O)Nc2ccccc2F)cc1,0,6,0,-6,25
Fc1cccc(F)c1/C=C/c1ccc2ccccc2n1,-6,36,·,-36,-10
CC(C)(C)S(=O)(=O)N1Cc2cc(CO)ccc2[C@@H]1CCO,·,·,0,·,·
COCCN1C[C@@H](CO)O[C@@H](n2cnc3c(N4CCN(c5ccccc5)CC4)ncnc32)C1,·,·,1,·,·
Cc1ccc2c(c1)[C@H]1[C@H](CO2)[C@H](c2ccccc2)[C@]2(C)C(=O)N(C)CC(=O)N12,3,0,2,0,·
Cc1ccc(NC(=O)COC(=O)/C=C/c2ccc(Br)o2)cc1S(=O)(=O)N(C)C,1,-11,0,11,81*
Cc1[nH]c2ccccc2c1C(=O)CSC(=S)N1CCCCC1,77,-41,21,41,54*
CN1CCSc2ccc(C(=O)NCc3cccc(F)c3)cc21,·,-44,11,44,23
Cc1ncc(CN2CCCC(C(=O)Nc3ccc(-c4ccco4)cc3)C2)cn1 (stereo not given),5,21,0,-21,3
Cc1[nH]c2ccccc2c1C(=O)/C=C/c1ccccc1Cl,15,-29,-4,29,113*
COc1cc(NC(=O)c2cccs2)ccc1NC(=O)c1ccco1,92*,-40,59*,40,31
SMILES,MITF act,SR-BI DiI-HDL act,Wnt bcat act,SR-BI HDL uptake,HSF-1 act
CSc1ccc(-c2ccc3c(c2)c(Sc2ccccc2)c(-c2ccccc2)n3C)cc1,·,·,0,·,·
CCOC(=O)CSc1cc(-c2ccccc2)nc2ncnn12,·,-6,1,6,75*
COc1ccc(OC)c(NC(=O)CSc2nnc(C3CCCCC3)n2-c2ccccc2)c1,-19,-5,57*,5,3
Cc1nn(C(=O)c2ccc3c(c2)OCO3)c(N)c1-c1ccccc1,75,-26,67*,26,25
COc1ccc(NC(=O)c2ccc(-c3ccccc3Cl)o2)cc1,116*,18,24,-18,21
COc1ccc(S(=O)(=O)Nc2cccc(S(=O)(=O)N3CCCCCC3)c2)cc1,-1,13,0,-13,9
COc1cccc(-c2c(C(=O)N/N=C(\C)c3ccco3)nnn2-c2nonc2N)c1,7,-26,1,26,2
CC1(C(=O)NS(=O)(=O)c2ccc(C#N)cc2)CCN1C(=O)CC1CCCCC1 (stereo not given),·,·,2,·,·
Cc1cccc(C)c1NC(=O)C(C1CC1)n1c(-c2ccc(-c3ccccc3)cc2)nc2ccccc21 (stereo not given),·,·,-2,·,·
Cc1ccc(S(=O)(=O)N2C[C@@H]3[C@H]4CC[C@H](C4)[C@@H]3[C@@H](C)[C@@H]2c2ccn([Si](C(C)C)(C(C)C)C(C)C)c2)cc1,13,-3,-2,3,·
CCOC(=O)c1c(NC(=O)COC(=O)CCNS(=O)(=O)c2ccccc2)sc(C(=O)NC)c1C,1,-11,-2,11,·
